Bioassay records from PubChem.
Sampled rows, rich in hits. Any-hit rate of the full collection: about 3.1%.
hERG protect – hERG rescue from dofetilide block, primary screen, cell-based, CHO-hERG, FluxOR thallium flux, dofetilide IC70 | 310,000 compounds, 0.51% hits | dofetilide IC70 present | AID 1511, 2009 | activation (rescue from dofetilide block), less the hit threshold, % at 10 µM | Voltage-gated inwardly rectifying potassium channel KCNH2 (Homo sapiens), Q12809;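 active = activation above the mean of controls blocked by dofetilide plus 5 SD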;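 note: thallium influx through hERG after potassium depolarization seen as dye fluorescence rise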
KCNQ1 inh – inhibitors of human KCNQ1 channel, primary screen, cell-based, thallium flux, high-throughput; CHO-K1 KCNQ1, FluxOR thallium flux fluorescence; active compounds read high; 310,000 compounds, 1.3% hits; B-score at 10 µM; Potassium voltage-gated channel subfamily KQT member 1 (Homo sapiens), P51787;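 active = compounds whose thallium flux B-score, printed positive for inhibition, exceeds three library SD while starting fluorescence stays within three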;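 note: channel opened by potassium depolarization with thallium stimulus after 20 min compound exposure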
Target sequence (P51787 whole entry, looked up): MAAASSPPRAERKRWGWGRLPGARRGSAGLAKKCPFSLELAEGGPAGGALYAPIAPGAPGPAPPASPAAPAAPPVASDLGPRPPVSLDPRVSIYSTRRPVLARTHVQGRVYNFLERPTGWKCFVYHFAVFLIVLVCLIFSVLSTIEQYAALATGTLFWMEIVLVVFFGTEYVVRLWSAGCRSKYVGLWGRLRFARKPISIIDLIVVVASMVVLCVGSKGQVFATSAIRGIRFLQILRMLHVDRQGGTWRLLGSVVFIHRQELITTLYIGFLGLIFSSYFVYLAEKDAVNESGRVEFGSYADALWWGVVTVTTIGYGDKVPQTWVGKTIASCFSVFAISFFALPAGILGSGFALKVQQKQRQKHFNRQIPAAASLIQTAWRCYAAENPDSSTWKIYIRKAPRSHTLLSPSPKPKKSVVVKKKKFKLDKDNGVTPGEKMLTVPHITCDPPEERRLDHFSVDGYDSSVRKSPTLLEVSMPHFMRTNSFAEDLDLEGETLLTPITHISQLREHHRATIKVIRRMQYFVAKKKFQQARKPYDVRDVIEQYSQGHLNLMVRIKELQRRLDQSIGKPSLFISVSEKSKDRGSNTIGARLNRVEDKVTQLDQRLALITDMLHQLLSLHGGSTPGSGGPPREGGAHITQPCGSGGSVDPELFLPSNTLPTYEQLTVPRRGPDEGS
KCNQ1 pot – potentiators or activators of KCNQ1 channel, primary screen, cell-based, thallium flux, high-throughput; Potassium voltage-gated channel subfamily KQT member 1 (Homo sapiens), P51787; CHO-K1 KCNQ1, thallium flux FluxOR fluorescence; active compounds read high; B-score at 10 µM; 310,000 compounds, 0.35% hits;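 active = fluorescence ratio B-score, a plate-corrected score, at least three library SD, with initial intensity B-score within 5 SD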
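Doses: Single concentration per compound, DMSO matched to controls | Test system: KCNQ1-transfected CHO-K1 cells | Timing: 90 min dye loading and 20 min compound exposure, both at room temperature | Measured by: Kinetic FluxOR thallium fluorescence, 10-s 1-Hz baseline, 110-s post-stimulus read | Medium: Assay buffer with matched DMSO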
KCNK9 block – KCNK9 potassium channel inhibitors, primary screen, HEK293 cells, thallium flux; FluxOR thallium flux fluorescence; active compounds read low; B-score at 10 µM; 310,000 compounds, 1.2% hits;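 active = ratio B-score over 3 SD below the library mean, with starting fluorescence within 5 SD of its mean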;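 note: negative B-score means less thallium flux so channel inhibition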
KCNK3 inh – human KCNK3 channel inhibitors, primary screen, CHO cells, FluxOR thallium flux, B-score; Potassium channel subfamily K member 3 (Homo sapiens), O14649; FluxOR fluorescence; active compounds read low; B-score at 10 µM; 340,000 compounds, 0.84% hits;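 active = B-score under library mean minus 4 SD, starting fluorescence ratio at most library mean plus 5 SD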;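 note: more negative B-score means stronger inhibition of thallium flux through KCNK3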
KCNK3 confirm – retest of human KCNK3 channel inhibitors, confirmation, CHO cells, FluxOR thallium flux, triplicate; shares compounds with KCNK3 inh; FluxOR fluorescence; 0% buffer, 100% carvedilol maximal block; ratio percent of control, % at 10 µM; 2,400 compounds, 99% hits; AID 651638, 2012;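 active = ratio percent of control, averaged over triplicates, above buffer control mean plus 5 SD, cut at about 64% in these data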;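 note: ratio is the fluorescence rise from min to max over baseline after thallium stimulus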
KCNK3 noninduced – thallium flux inhibition in non-induced cells, primary screen, counter-screen for KCNK3 inhibitor project, cell-based, non-induced KCNK3 line, FluxOR thallium, triplicate | 2,400 compounds, 40% hits | thallium flux ratio (lower = more inhibition) at 10 µM | shares compounds with KCNK3 inh | non-induced KCNK3 parental cells; active compounds read low;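 active = thallium flux ratio, averaged over three wells, more than 5 SD below the buffer control mean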;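 note: host cells are CHO cells without KCNK3 induction; ratio is peak minus trough fluorescence over baseline then normalized to buffer controls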
Numbers without * were called inactive; i = inactive; · = no result given.

SMILES	hERG protect	KCNQ1 inh	KCNQ1 pot	KCNK9 block	KCNK3 inh	KCNK3 confirm	KCNK3 noninduced
CC(=O)c1cnn(-c2ccccc2)c1C	0	i	i	i	i	·	·
COc1ccc(C2C(C#N)=C(N)Oc3cc(O)ccc32)cc1Cl (stereo not drawn)	-16	6*	i	i	-9*	110*	0.15*
O=C(Nc1cccc(-c2cn3ccccc3n2)c1)c1ccccc1	-13	i	i	i	-12*	112*	i
CN(C(=O)c1ccc(NC(=O)Cc2ccc(NC(=O)C3CCCN(C(=O)C4CC4)C3)cc2)cc1)C1CCCC1 (stereo not drawn)	·	·	·	·	i	·	·
CC(SC1=NCCS1)C(=O)Nc1nnc(-c2ccc(F)cc2)s1 (stereo not drawn)	-7	i	i	i	i	·	·
O=c1sc2ccccc2n1COc1ccc(Cl)cc1	-4	i	i	i	-9.1*	124*	0.15*
CN(Cc1ccccc1)c1oc(COc2ccccc2F)nc1C#N	-11	i	i	i	-13*	115*	0.14*
COc1ccc(/C=C2\COc3ccccc3C2=O)c(OC)c1	-12	i	i	i	-9.6*	121*	i
Nc1ccc(Cl)c(-c2nc3ncccc3o2)c1	-4	i	i	i	-11*	88*	i
COc1ccc(CCNC(=O)CSc2nnc(C(C)N(C)C)n2Cc2ccccc2)cc1OC (stereo not drawn)	-15	i	i	i	i	·	·
CCN(CC)C(=O)CSC1=N/C(=C/c2ccco2)C(=O)N1c1ccc(OC)c(Cl)c1	-4	i	i	i	i	·	·
CCC(C)NS(=O)(=O)c1ccc(OCC(=O)N2CCCCC2)cc1 (stereo not drawn)	-2	i	i	i	i	·	·
COc1ccc(NS(=O)(=O)c2cc(NS(=O)(=O)c3cc(C(=O)O)ccc3OC)ccc2C)cc1	·	·	·	·	i	·	·
O=C(c1ccccc1)c1nn(-c2cccc(Cl)c2)c2nc(-c3ccccc3)cc(=O)n12	-8	i	i	i	-21*	118*	0.15*
O=C(CN1CCCN(Cc2ccc(F)cc2Cl)C1=O)NC1CCCC1	-3	i	i	i	i	·	·
CC(C)Cn1c(SC(C)C(=O)NCC2CCCO2)nc2ccc(Cl)cc2c1=O (stereo not drawn)	·	·	·	·	i	·	·
CCOc1cc(C(=S)N2CCOCC2)ccc1OC(=O)c1ccccc1	-8	i	i	i	-8.9*	92*	i
COC(=O)c1ccccc1-c1cn(C)c2ccccc2c1=O	-1	i	i	i	i	·	·
O=C(CCS(=O)(=O)c1cc2c(cc1Cl)NC(=O)CO2)NCc1ccccc1	-10	i	i	i	i	·	·
CC(=O)Nc1ccc2c(COC(=O)[C@@H](NS(=O)(=O)c3ccc(C)cc3)C(C)C)cc(=O)oc2c1	·	·	·	·	i	·	·
Cc1nc(N2CCCCC2)c2c(C)c(C(=O)Nc3cccc(C(F)(F)F)c3)sc2n1	-5	13*	i	i	-11*	124*	0.12*
N#CC1=C(N)NC(SCC(=O)Nc2ccccc2)=C(C#N)C12CCCCC2	-7	i	i	i	-9.5*	106*	0.14*
CC(C)=CCc1c(O)ccc2c1OC(c1ccc(O)c(O)c1)CC2=O (stereo not drawn)	-38	i	i	-6.6*	-12*	138*	0.12*
CC1Sc2ccc(S(=O)(=O)N(C)Cc3ccccc3)cc2NC1=O (stereo not drawn)	-5	i	i	i	-10*	93*	i
C[C@H](CO)N1C[C@H](C)[C@@H](CN(C)CC2CCCCC2)Oc2c(NC(=O)C3CC3)cccc2C1=O	·	·	·	·	-12*	104*	i
SMILES	hERG protect	KCNQ1 inh	KCNQ1 pot	KCNK9 block	KCNK3 inh	KCNK3 confirm	KCNK3 noninduced
COC(=O)C1=C(C)N=C2SC(C#N)=C(N)N2C1c1cccc(OC)c1 (stereo not drawn)	-11	i	i	i	i	·	·
OC1(c2cccc(C(F)(F)F)c2)CCN(c2ncnc3c2[nH]c2ccc(F)cc23)CC1	·	·	·	·	-12*	132*	i
CCN(CC)C1CCN(C(=O)CCn2nnnc2CN2CCOCC2)C1 (stereo not drawn)	-2	i	i	i	i	·	·
O=C(Nc1ccc(N2CCCC2)cc1)c1cccc(-c2cc3ccccc3oc2=O)c1	-7	i	i	i	-10*	84*	i
Cc1ccc(SCCNC(=O)/C=C/c2ccccc2Cl)cc1	-13	i	i	i	-14*	123*	0.13*
CCOC(=O)c1sc2nc(C)nc(NCc3ccc(F)cc3)c2c1C	-8	i	i	i	-10*	116*	0.15*
COC(=O)c1cccc(N2C(=O)C(Cl)=C(N3CCOCC3)C2=O)c1	-1	i	i	i	-9.7*	67*	i
CCOC(=O)C1=CNS(=O)(=O)NC1c1ccc(C)cc1 (stereo not drawn)	·	·	·	·	i	·	·
O=C(NCCc1ccc(F)cc1)NC12CC3CC(CC(C3)C1)C2	-9	i	i	i	i	·	·
Cc1ccc(C(C)C)c(OCCCN2CCc3ccccc3C2)c1	-8	i	i	i	i	·	·
CCCN(CC(=O)Nc1ccccc1C)C(=O)/C=C/c1cccs1	-6	i	i	i	i	·	·
O=C(/C=C/c1cn(-c2ccccc2)nc1-c1cccnc1)N1CCCCC1	-7	i	i	i	i	·	·
CCCCC(=O)Nc1cccc(-c2cn3ccccc3n2)c1	-8	i	i	i	-8.7*	121*	0.13*
Cc1c(C(=O)N2CCOCC2)c(S(=O)(=O)Nc2ccc(C(C)C)cc2)c(C)n1C	-3	i	i	i	i	·	·
COc1ccc(OC)c(Nc2nc(-c3cccs3)cs2)c1	1	i	i	i	-9.1*	90*	i
CCOC(=O)c1sc2nc(C)nc(NCc3cccnc3)c2c1C	-6	i	i	i	i	·	·
CCc1ccc(NC(=O)C(=S)NC2CCCCC2)cc1	-17	i	i	i	i	·	·
